Measurements published in article PMC2172834 (The Journal of Cell Biology, 2003).

B1: Bcl-w ΔC10 (C29S, A128E), His6-tagged recombinant (domain or fragment, UniProt Q92843 1-183, looked up)
chain: MATPASAPDTRALVADFVGYKLRQKGYVSGAGPGEGPAADPLHQAMRAAGDEFETRFRRTFSDLAAQLHVTPGSAQQRFTQVSDELFQGGPNWGRLVAFFVFGAALCAESVNKEMEPLVGQVQEWMVEYLETQLADWIHSSGGWAEFTALYGDGALEEARRLREGNWASVRTVLTGAVALGAL
B2: BimLΔC27 (recombinant BimL lacking its COOH-terminal hydrophobic 27 amino acids) (domain or fragment, mouse, UniProt O54918-2 1-113, looked up)
chain: MAKQPSDVSSECDREGGQLQPAERPPQLRPGAPTSLQTEPQDRSPAPMSCDKSTQTPSPPCQAFNHYLSAMASIRQSQEEPEDLRPEIRIAQELRRIGDEFNETYTRRVFAND
B3: BimLΔC27: Purified recombinant BimL lacking its COOH-terminal hydrophobic 27 amino acids (protein)
chain: B2 chain
modifications: left off: GST, end not stated, state not stated
B4: Wild-type Bcl-w: prosurvival Bcl-2 family protein, expressed FLAG-tagged (protein)
chain: MATPASAPDTRALVADFVGYKLRQKGYVCGAGPGEGPAADPLHQAMRAAGDEFETRFRRTFSDLAAQLHVTPGSAQQRFTQVSDELFQGGPNWGRLVAFFVFGAALCAESVNKEMEPLVGQVQEWMVAYLETQLADWIHSSGGWAEFTALYGDGALEEARRLREGNWASVRTVLTGAVALGALVTVGAFFASK
modifications: left off: FLAG, N-terminal, kept
B5: wtBH3, 26-mer peptide spanning the BH3 domain of Bim (peptide)
peptide: DLRPEIRIAQELRRIGDEFNETYTRR

What was measured:
[1] = test system: endogenous Bcl-w in HeLa cells; assay: Drug-induced membrane association of endogenous Bcl-w, HeLa cells; assay type: cell-based; details: 24 h, 1.0 μg/ml etoposide (VP16) or 10 nM staurosporine
Outline: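 HeLa cells were harvested 24 h after 50 Jm−2 UV, 1.0 μg/ml etoposide or 10 nM staurosporine. Lysis was in HMKEE buffer (Hepes pH 7.2) with 250 mM sucrose and 0.025% digitonin, 10 min on ice. Pellet (13,000 rpm, 2 min, 4°C) was solubilised in RIPA. Soluble and pellet fractions were immunoblotted for endogenous Bcl-w.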

Bcl-w in FDC-P1 cells = assay: Damage-induced membrane association of Bcl-w, FDC-P1 cells; assay type: cell-based
Outline: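 FDC-P1 or FD/FLAG–Bcl-w cells were given 100 nM staurosporine, 10 Gy γ irradiation or IL-3 withdrawal, in some runs with 50 μM zVAD.fmk. Cells were lysed in HMKEE/250 mM sucrose/0.025% digitonin for 10 min on ice. Pellet (13,000 rpm, 2 min, 4°C) and soluble fractions were separated. Pellet was RIPA-solubilised, with or without alkali treatment, and immunoblotted for Bcl-w.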

FDC-P1 cells = assay: Inhibition of apoptosis / cell survival; assay type: cell-based; details: zVAD.fmk with death signals
[2] = target: T1, L94ABH3, 26-mer Bim BH3 peptide with L94A (mouse, L94A (stands in the printed letters)); assay: SPR
T1 peptide: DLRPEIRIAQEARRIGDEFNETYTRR

[3] = target: B1; assay: SPR
Bcl-w ΔC10 = target: T2, Bcl-w ΔC10 (Homo sapiens, UniProt Q92843, A128E/C29S); assay: Optical biosensor; assay type: binding
T2 sequence (Q92843 1-183 C29S/A128E limits assumed): B1 chain

BimEL = assay: Coimmunoprecipitation of Bcl-w constructs with BimEL; assay type: binding; details: 35S-labeled lysates, 293T cells

COc1cc([C@@H]2c3cc4c(cc3[C@@H](O[C@@H]3O[C@@H]5CO[C@@H](C)O[C@H]5[C@H](O)[C@H]3O)[C@H]3COC(=O)[C@H]23)OCO4)cc(OC)c1O [etoposide]
membrane association of endogenous Bcl-w [1]: Damage signals trigger membrane association of endogenous Bcl-w in HeLa cells

CN[C@@H]1C[C@H]2O[C@@](C)([C@@H]1OC)n1c3ccccc3c3c4c(c5c6ccccc6n2c5c31)C(=O)NC4 [staurosporine]
membrane association of endogenous Bcl-w, alkali-resistant (Bcl-w in FDC-P1 cells; FDC-P1 cells, 100 nM staurosporine): damage signals induce membrane association resistant to alkali treatment | membrane association of endogenous Bcl-w [1]: Damage signals trigger membrane association of endogenous Bcl-w in HeLa cells

zVAD.fmk
recruitment of Bcl-w to the membrane fraction with caspase inhibitor (Bcl-w in FDC-P1 cells; 50 μM zVAD.fmk plus death signals, FD/FLAG–Bcl-w cells): Bcl-w was still recruited into the membrane fraction in response to death signals | delay of cell death (FDC-P1 cells): delayed cell death

B1
fold reduction of binding against wtBH3 [2]: > 50 fold

B2
binding result [3]: binds

B3
binding to Bcl-w (Bcl-w ΔC10): binds purified Bcl-w with high (nM) affinity

B4
binding to BimEL (BimEL): interacts avidly with Bim

B5
binding result [3]: binds
